Measured values reported in ChEMBL document CHEMBL5338774, “Quinazoline-2-Carboxamides as Selective PET Radiotracers for Matrix Metalloproteinase-13 Imaging in Atherosclerosis” (J Med Chem, 2023).
Values belong to the molecule of their own block, whether it stands above or below them.

How the values were obtained:
Neutrophil collagenase = Neutrophil collagenase (Homo sapiens, UniProt P22894); test: Inhibition of human recombinant MMP-8 incubated for 30 mins by fluorescence based analysis
Collagenase 3 = Collagenase 3 (Homo sapiens, UniProt P45452); test: Inhibition of human recombinant MMP-13 using Mca-Lys-Pro-Leu-GlyLeu-Dpa-Ala-Arg-NH2 as substrate preincubated for 30 mins followed by substrate addition by fluorescence based analysis
[1] = biological target: 72 kDa type IV collagenase (Homo sapiens, UniProt P08253); test: Inhibition of human recombinant MMP-2 incubated for 30 mins by fluorescence based analysis
Chain of 72 kDa type IV collagenase (P08253 whole entry): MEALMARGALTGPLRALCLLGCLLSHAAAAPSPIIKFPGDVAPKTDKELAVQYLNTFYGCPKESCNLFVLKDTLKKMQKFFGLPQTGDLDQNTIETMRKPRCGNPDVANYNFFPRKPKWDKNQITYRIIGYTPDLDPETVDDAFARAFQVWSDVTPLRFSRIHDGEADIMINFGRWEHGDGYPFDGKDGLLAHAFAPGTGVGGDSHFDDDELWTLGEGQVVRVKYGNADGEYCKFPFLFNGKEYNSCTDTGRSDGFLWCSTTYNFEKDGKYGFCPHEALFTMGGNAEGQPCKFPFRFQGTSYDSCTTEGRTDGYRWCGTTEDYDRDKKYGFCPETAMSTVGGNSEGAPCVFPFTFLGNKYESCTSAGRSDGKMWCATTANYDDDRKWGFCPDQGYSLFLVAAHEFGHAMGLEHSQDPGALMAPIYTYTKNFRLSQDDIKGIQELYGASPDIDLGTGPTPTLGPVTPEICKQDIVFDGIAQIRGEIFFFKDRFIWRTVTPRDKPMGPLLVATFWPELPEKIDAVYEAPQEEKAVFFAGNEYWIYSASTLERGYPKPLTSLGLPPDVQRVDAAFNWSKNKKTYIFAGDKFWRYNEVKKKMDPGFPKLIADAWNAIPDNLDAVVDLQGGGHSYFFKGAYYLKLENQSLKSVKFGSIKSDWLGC

[2] = biological target: Matrix metalloproteinase-9 (Homo sapiens, UniProt P14780); test: Inhibition of human recombinant MMP-9 incubated for 30 mins by fluorescence based analysis
Chain of Matrix metalloproteinase-9 (P14780 whole entry): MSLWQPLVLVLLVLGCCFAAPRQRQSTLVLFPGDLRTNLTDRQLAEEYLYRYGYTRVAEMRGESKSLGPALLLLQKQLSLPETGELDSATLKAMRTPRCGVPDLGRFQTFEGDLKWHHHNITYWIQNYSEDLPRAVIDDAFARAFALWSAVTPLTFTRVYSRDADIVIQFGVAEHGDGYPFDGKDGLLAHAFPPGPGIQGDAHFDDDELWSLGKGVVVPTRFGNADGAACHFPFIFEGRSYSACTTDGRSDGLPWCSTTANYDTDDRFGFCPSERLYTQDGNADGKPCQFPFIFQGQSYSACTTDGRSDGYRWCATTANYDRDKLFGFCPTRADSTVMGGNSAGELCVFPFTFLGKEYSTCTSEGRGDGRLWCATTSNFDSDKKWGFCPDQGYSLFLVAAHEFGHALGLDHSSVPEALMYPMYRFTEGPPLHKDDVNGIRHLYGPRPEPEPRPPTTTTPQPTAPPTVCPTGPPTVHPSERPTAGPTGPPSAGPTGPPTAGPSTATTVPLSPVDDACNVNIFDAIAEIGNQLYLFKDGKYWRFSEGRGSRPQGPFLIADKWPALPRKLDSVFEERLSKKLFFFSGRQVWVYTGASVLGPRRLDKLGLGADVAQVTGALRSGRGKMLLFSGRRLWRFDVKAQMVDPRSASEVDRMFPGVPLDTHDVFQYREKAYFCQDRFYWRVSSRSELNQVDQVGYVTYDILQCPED

Interstitial collagenase = biological target: T1, Interstitial collagenase (Homo sapiens, UniProt P03956); test: Inhibition of human recombinant MMP-1 incubated for 30 mins by fluorescence based analysis
T1 sequence (P03956 whole entry): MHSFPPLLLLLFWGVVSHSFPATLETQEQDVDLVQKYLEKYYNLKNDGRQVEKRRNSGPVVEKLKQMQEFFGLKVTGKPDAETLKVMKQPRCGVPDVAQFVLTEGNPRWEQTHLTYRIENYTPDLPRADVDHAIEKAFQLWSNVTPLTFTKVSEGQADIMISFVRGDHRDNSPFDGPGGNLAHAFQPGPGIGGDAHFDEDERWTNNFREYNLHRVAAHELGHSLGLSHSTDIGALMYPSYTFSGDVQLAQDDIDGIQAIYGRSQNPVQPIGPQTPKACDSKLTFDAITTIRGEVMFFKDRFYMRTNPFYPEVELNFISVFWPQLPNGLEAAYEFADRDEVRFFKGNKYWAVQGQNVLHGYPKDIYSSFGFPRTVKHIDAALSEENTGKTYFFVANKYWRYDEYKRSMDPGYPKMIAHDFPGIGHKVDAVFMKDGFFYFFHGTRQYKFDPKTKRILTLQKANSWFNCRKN

Stromelysin-2 = Stromelysin-2 (Homo sapiens, UniProt P09238); test: Inhibition of human recombinant MMP-10 using […]-Pro-Lys-Pro-Val-Glu-Nval-Trp-Arg-Lys(Dnp)-NH2 as substrate preincubated for 30 mins followed by substrate addition by fluorescence based analysis
Chain of Stromelysin-2 (P09238 whole entry): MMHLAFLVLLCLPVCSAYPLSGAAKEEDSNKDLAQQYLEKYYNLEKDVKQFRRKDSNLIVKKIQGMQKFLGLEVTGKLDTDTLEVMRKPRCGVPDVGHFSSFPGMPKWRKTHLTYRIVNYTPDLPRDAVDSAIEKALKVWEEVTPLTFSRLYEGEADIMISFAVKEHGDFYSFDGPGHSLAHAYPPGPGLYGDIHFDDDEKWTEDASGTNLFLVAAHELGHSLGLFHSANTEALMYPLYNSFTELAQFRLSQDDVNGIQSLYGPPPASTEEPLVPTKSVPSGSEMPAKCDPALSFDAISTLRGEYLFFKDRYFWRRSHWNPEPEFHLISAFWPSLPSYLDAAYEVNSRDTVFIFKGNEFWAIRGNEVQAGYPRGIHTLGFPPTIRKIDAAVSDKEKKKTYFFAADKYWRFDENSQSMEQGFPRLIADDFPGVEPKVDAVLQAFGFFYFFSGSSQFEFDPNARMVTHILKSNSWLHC

[3] = Tmax in western atherogenic diet fed ApoE-/- mouse blood at […], iv administered as bolus injection measured for 60 mins by PET analysis; format: ADME, organism-based; details: in vivo, 1 h
Method in brief: (§1)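 A 10 min transmission scan preceded tail-vein IV bolus of radiotracer (~7.5 MBq, over 30 s) in diet-fed ApoE-/- mice. Dynamic whole-body PET ran for 60 min (4×15 s, 4×1 min, 11×5 min frames), corrected for attenuation and scatter, 3D-OSEM/MAP reconstruction. Volumetric organ ROIs gave %ID·cc⁻¹ time-activity curves; n = 2 per group.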

[4] = Drug distribution in western atherogenic diet fed ApoE-/- mouse lung at […], iv administered as bolus injection measured for 30 mins by gamma counter analysis; format: ADME, organism-based; details: in vivo, 0.5 h
Method in brief: (§2)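 Diet-fed male ApoE-/- mice (39 ± 5 g, n = 4-6) under 2% isoflurane received radiotracer (~7.5 MBq, 100-200 µL) IV by tail-vein bolus over 30 s. After 30 min, blood was taken by cardiac puncture, then PBS/formalin perfusion and organ dissection. Uptake is decay-corrected %ID normalized to tissue mass (%ID/g).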

[5] = Drug distribution in western atherogenic diet fed ApoE-/- mouse myocardium assessed as myocardial retention at […], iv administered as bolus injection measured for 60 mins by PET analysis; format: ADME, organism-based; details: in vivo, 1 h; method in brief: as §1
[6] = Drug distribution in western atherogenic diet fed ApoE-/- mouse fat tissue at […], iv administered as bolus injection measured for 30 mins by gamma counter analysis; format: ADME, organism-based, Adipose tissue; details: in vivo, 0.5 h; method in brief: as §2
[7] = Drug distribution in western atherogenic diet fed ApoE-/- mouse stomach at […], iv administered as bolus injection measured for 30 mins by gamma counter analysis; format: ADME, organism-based; details: in vivo, 0.5 h; method in brief: as §2
[8] = Drug distribution in western atherogenic diet fed ApoE-/- mouse blood assessed as compound remaining at […], iv administered as bolus injection measured for 30 mins by gamma counter analysis; format: ADME, organism-based; details: in vivo, 0.5 h; method in brief: as §2
[9] = Drug distribution in western atherogenic diet fed ApoE-/- mouse myocardium assessed as compound remaining at […], iv administered as bolus injection measured for 30 mins by gamma counter analysis; format: ADME, organism-based; details: in vivo, 0.5 h; method in brief: as §2
[10] = Drug distribution in western atherogenic diet fed ApoE-/- mouse liver at […], iv administered as bolus injection measured for 30 mins by gamma counter analysis; format: ADME, organism-based; details: in vivo, 0.5 h; method in brief: as §2
[11] = Drug distribution in western atherogenic diet fed ApoE-/- mouse muscle tissue at […], iv administered as bolus injection measured for 30 mins by gamma counter analysis; format: ADME, organism-based; details: in vivo, 0.5 h; method in brief: as §2
[12] = Drug distribution in western atherogenic diet fed ApoE-/- mouse urinary bladder at […], iv administered as bolus injection measured for 60 mins by PET analysis; format: ADME, organism-based; details: in vivo, 1 h; method in brief: as §1
[13] = Drug distribution in western atherogenic diet fed ApoE-/- mouse intestine at […], iv administered as bolus injection measured for 60 mins by PET analysis; format: ADME, organism-based; details: in vivo, 1 h; method in brief: as §1
[14] = Stability in western atherogenic diet fed ApoE-/- mouse plasma assessed as intact compound level at ~75 MBq, iv administered as bolus injection and measured after 30 mins by gamma counter analysis; format: ADME, organism-based; details: read-out: Stability
Method in brief: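 Blood was drawn by cardiac puncture into K₂EDTA tubes 30 min after IV radiotracer in diet-fed ApoE-/- mice. Optional IV pretreatment 15 min before: unlabelled analogue 2.5 mg/kg or WAY170523 7.5 mg/kg. Pooled protein-free plasma was spiked with standard and run on radio-HPLC (C18, ammonium formate/ACN). Fractions were collected each minute and gamma-counted to give the parent fraction.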

[15] = Drug distribution in western atherogenic diet fed ApoE-/- mouse bone at […], iv administered as bolus injection measured for 30 mins by gamma counter analysis; format: ADME, organism-based, Bone element; details: in vivo, 0.5 h; method in brief: as §2
[16] = Drug distribution in western atherogenic diet fed ApoE-/- mouse aortic plaques at […], iv administered as bolus injection measured for 30 mins by Oil Red O staining based autoradiography; format: ADME, organism-based, Aorta; details: in vivo, 0.5 h
Method in brief: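 Male ApoE-/- mice were fed a western atherogenic diet from 8 weeks of age for 13-16 weeks. Radiotracer (~7.5 MBq) was given IV by tail-vein bolus over 30 s. Blocking: unlabelled tracer analogue (2.5 mg/kg; DMA/propylene glycol/PEG400/water) or WAY170523 (7.5 mg/kg; DMSO/PEG400/water), both IV 15 min before. At 30 min, perfused aortae were exposed to a phosphor screen for 10 half-lives (%ID·mm⁻²), with ORO staining.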

[17] = Drug distribution in western atherogenic diet fed ApoE-/- mouse brain at […], iv administered as bolus injection measured for 30 mins by gamma counter analysis; format: ADME, organism-based; details: in vivo, 0.5 h; method in brief: as §2
[18] = Drug distribution in western atherogenic diet fed ApoE-/- mouse liver at […], iv administered as bolus injection measured for 60 mins by PET analysis; format: ADME, organism-based; details: in vivo, 1 h; method in brief: as §1
[19] = Drug distribution in western atherogenic diet fed ApoE-/- mouse spleen at […], iv administered as bolus injection measured for 30 mins by gamma counter analysis; format: ADME, organism-based; details: in vivo, 0.5 h; method in brief: as §2
[20] = Stability of compound in 10% EtOH/saline assessed as compound degradation measured upto 75 mins by analytical radio-HPLC analysis; format: physicochemical; details: buffer, 1.25 h
Method in brief: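 Radiotracer formulated in 10% EtOH/0.9% saline was held at room temperature up to 75 min. Samples were analysed by analytical radio-HPLC (C18, 0.1 M ammonium formate/ACN gradient, 1 mL·min⁻¹).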

[21] = Drug distribution in western atherogenic diet fed ApoE-/- mouse pancreas at […], iv administered as bolus injection measured for 30 mins by gamma counter analysis; format: ADME, organism-based; details: in vivo, 0.5 h; method in brief: as §2
[22] = Drug distribution in western atherogenic diet fed ApoE-/- mouse intestine at […], iv administered as bolus injection measured for 30 mins by gamma counter analysis; format: ADME, organism-based; details: in vivo, 0.5 h; method in brief: as §2
[23] = Drug distribution in western atherogenic diet fed ApoE-/- mouse kidney at […], iv administered as bolus injection measured for 60 mins by PET analysis; format: ADME, organism-based; details: in vivo, 1 h; method in brief: as §1
[24] = Drug distribution in western atherogenic diet fed ApoE-/- mouse kidney at […], iv administered as bolus injection measured for 30 mins by gamma counter analysis; format: ADME, organism-based; details: in vivo, 0.5 h; method in brief: as §2
[25] = Octanol/PBS distribution coefficient, logD of compound at pH 7.4 incubated for 10 mins under shaking condition by gamma counter analysis; format: physicochemical
Method in brief: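 Radiotracer partitioning between 1-octanol and 1× PBS at pH 7.4. Mean ± standard error of two independent experiments, each in quadruplicate.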

Chain of Neutrophil collagenase (P22894 whole entry): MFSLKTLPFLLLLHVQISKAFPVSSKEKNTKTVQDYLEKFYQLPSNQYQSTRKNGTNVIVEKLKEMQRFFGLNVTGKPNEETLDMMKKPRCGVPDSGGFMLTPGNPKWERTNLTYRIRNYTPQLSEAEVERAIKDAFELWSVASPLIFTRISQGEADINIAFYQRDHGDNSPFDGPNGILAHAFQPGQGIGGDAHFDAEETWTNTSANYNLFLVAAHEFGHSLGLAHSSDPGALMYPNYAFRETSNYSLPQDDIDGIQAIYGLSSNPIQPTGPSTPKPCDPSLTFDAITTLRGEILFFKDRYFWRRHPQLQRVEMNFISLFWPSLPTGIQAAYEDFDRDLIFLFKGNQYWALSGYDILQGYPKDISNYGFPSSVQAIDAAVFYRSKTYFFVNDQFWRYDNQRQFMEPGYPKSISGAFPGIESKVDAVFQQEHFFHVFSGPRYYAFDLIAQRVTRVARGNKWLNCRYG

SMILES: COc1ccc(CCOc2c(F)ccc3nc(C(=O)NCc4ccc(F)c(C)c4)[nH]c(=O)c23)cc1
IC50 (Neutrophil collagenase): 0.78 µM
IC50 (Collagenase 3): 0.024 µM
IC50 [1]: > 10 µM
IC50 [2]: > 10 µM
IC50 (Interstitial collagenase): > 10 µM
IC50 (Stromelysin-2): 9.1 µM

SMILES: O=C(NCc1cccc(O)c1)c1nc2ccc(F)c(F)c2c(=O)[nH]1
IC50 (Collagenase 3): 0.149 µM

SMILES: Cc1cc(CNC(=O)c2cc(C(=O)NCc3ccc(OCCF)cc3)ncn2)ccc1F
IC50 (Collagenase 3): 0.052 µM

SMILES: Cc1cc(CNC(=O)c2nc3ccc(F)c(F)c3c(=O)[nH]2)ccc1F
IC50 (Collagenase 3): 0.106 µM

The remaining lines, values ahead:

IC50 (Neutrophil collagenase): 2.4 µM
IC50 (Collagenase 3): 0.0013 µM
IC50 [1]: > 10 µM
IC50 [2]: > 10 µM
IC50 (Interstitial collagenase): > 10 µM
IC50 (Stromelysin-2): 3.2 µM
SMILES: COc1cccc(CNC(=O)c2nc3ccc(F)c(OCCc4ccc(C(=O)O)cc4)c3c(=O)[nH]2)c1

Tmax [3]: 37.5 s
Drug uptake [4]: ~ 2 % ID/g
Drug uptake [5]: < 0.5 %ID/cc
Drug uptake [6]: ~ 2 % ID/g
Drug uptake [7]: ~ 2 % ID/g
Drug uptake [8]: 0.49 % ID/g
Drug uptake [9]: ~ 1 % ID/g
Drug uptake [10]: 7.29 % ID/g
Drug uptake [11]: ~ 2 % ID/g
Drug uptake [12]: Not Active
Drug uptake [13]: Active
remaining at 0.5 h [14]: 86%
Drug uptake [15]: ~ 2 % ID/g
Drug uptake [16]: 52.97 %ID.m^-2
Drug uptake [17]: ~ 2 % ID/g
Drug uptake [18]: 25.29 %ID/cc
Drug uptake [19]: 2.11 % ID/g
Stability [20]: Stable
Drug uptake [21]: ~ 2 % ID/g
Drug uptake [22]: 53.05 % ID/g
Drug uptake [23]: 21.01 %ID/cc
Drug uptake [24]: 30.95 % ID/g
logD at 10 min [25]: 1.16
SMILES: [11CH3]Oc1cccc(CNC(=O)c2nc3ccc(F)c(OCCc4ccc(C(=O)O)cc4)c3c(=O)[nH]2)c1

IC50 (Neutrophil collagenase): 1.7 µM
IC50 (Collagenase 3): 0.0012 µM
IC50 [1]: > 10 µM
IC50 [2]: > 10 µM
IC50 (Interstitial collagenase): > 10 µM
IC50 (Stromelysin-2): 2.5 µM
SMILES: Cc1cc(CNC(=O)c2nc3ccc(F)c(OCCc4ccc(C(=O)O)cc4)c3c(=O)[nH]2)ccc1F

IC50 (Neutrophil collagenase): 1.4 µM
IC50 (Collagenase 3): 0.0029 µM
IC50 [1]: > 10 µM
IC50 [2]: > 10 µM
IC50 (Interstitial collagenase): > 10 µM
IC50 (Stromelysin-2): 2.7 µM
SMILES: COc1ccc(CNC(=O)c2nc3ccc(F)c(OCCc4ccc(C(=O)O)cc4)c3c(=O)[nH]2)cc1

IC50 (Neutrophil collagenase): 2.1 µM
IC50 (Collagenase 3): 0.0013 µM
IC50 [1]: > 10 µM
IC50 [2]: > 10 µM
IC50 (Interstitial collagenase): > 10 µM
IC50 (Stromelysin-2): 2.8 µM
SMILES: O=C(O)c1ccc(CCOc2c(F)ccc3nc(C(=O)NCc4cccc(O)c4)[nH]c(=O)c23)cc1
